Assay results pooled from the literature.
Cell line: HepG2
Effect on: cell growth or viability

SMILES | assay | conditions | CC50 [µM]
COc1ccc(NC(=O)N2CCCCN3[C@H](COCCC(=O)O)[C@H](c4ccc(C#Cc5ccccc5)cc4)[C@@H]3C2)cc1 | – | – | > 40
O=[N+]([O-])c1ccc(-c2nc3cccc(O)c3[nH]2)o1 | resazurin | 72 h | 37
COc1cc(/C=C/C(=O)CC(=O)/C=C/c2ccc(O)c(OC)c2)ccc1O | MTT | 24 h | ~42
Cc1cnc(Nc2ccc(C(=O)N3CCC(N4CCCC4)CC3)cc2)nc1-c1ccc(Cl)s1 | – | 44 h | 10.5
CCc1ncn(CC(c2c[nH]c3ccc(C)cc23)c2c[nH]c3ccc(C)cc23)c1C(=O)OC | MTS | 24 h | > 20
N=C(N)NCc1ccc(NC(=O)c2ccc(C(=O)Nc3ccc(C4=CCN(C(=N)N)CC4)cc3)cn2)cc1 | MTS | 24 h | 739
O=C(c1ccc(Nc2ncc(Cl)c(-c3ccc(Cl)s3)n2)cc1)N1CCC(N2CCCC2)CC1 | – | 44 h | 5.1
NCC(=O)CCC(=O)O | ATP luminescence | – | > 1000
CCOC(=O)c1c(C)ncn1CC(c1cn(C)c2ccc([N+](=O)[O-])cc12)c1cn(C)c2ccc([N+](=O)[O-])cc12 | MTS | 24 h | > 20
COc1ccc(NC(=O)N2CCCCN3[C@H](CN(C)S(C)(=O)=O)[C@H](c4ccc(C#Cc5ccccc5)cc4)[C@@H]3C2)cc1 | – | – | > 40
Cc1cn(CC(c2cn(C)c3ccccc23)c2cn(C)c3ccccc23)nn1 | MTS | 24 h | > 20
N=C(N)NCc1ccc(NC(=O)c2ccc(C(=O)Nc3ccc(C4=CCN(C(=N)N)CC4)cc3)nc2)cc1 | MTS | 24 h | > 117
CCOC(=O)c1cn(CC(c2cn(C)c3ccc(C)cc23)c2cn(C)c3ccc(C)cc23)c(C)c1C(=O)OC | MTS | 24 h | > 20
Cc1cc(Nc2ccc(S(F)(F)(F)(F)F)cc2)n2ccnc2n1 | – | – | > 50
COC(=O)c1c(C)ncn1CC(c1c[nH]c2ccccc12)c1c[nH]c2ccccc12 | MTS | 24 h | > 20
N=C(N)NCc1ccc(NC(=O)c2ccc(C(=O)Nc3ccc(C4=CCN(C(=N)N)CC4)cn3)cc2)cc1 | MTS | 24 h | 353
